The nature of experiment [1]: In vivo inhibitory activity against Matrix metalloprotease enzyme by dialysis implant assay, value is relative to activity of CGS-27023 (38+/-3) at 25 mg/kg. po. The format is functional.
Experiment [2] concerns the target T1, Disintegrin and metalloproteinase domain-containing protein 17 (Homo sapiens, UniProt P78536). Put plainly: Inhibition of Tumor necrosis factor alpha converting enzyme (TACE) at 10 uM. In outline: (§1)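 Dose–response curves were not generated when inhibition was below 60% at 10 μM.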
Experiment [3] has as its target Collagenase 3 (Homo sapiens, UniProt P45452).
Experiment [4] in a line: In vivo inhibition of Matrix metalloprotease enzyme by Sponge-wrapped cartilage assay, value is relative to activity of CGS-27023 (39+/-3) at 25 mg/kg. po. bid. The format is functional.
Experiment [5] is described as follows: In vivo inhibitory activity against Matrix metalloprotease enzyme by dialysis implant assay, value is relative to activity of CGS-27023 (51+/-2) at 25 mg/kg. po. The format is functional.
Experiment [6] addresses Matrix metalloproteinase-9 (Homo sapiens, UniProt P14780). Put plainly: In vitro inhibitory activity against matrix metalloprotease-9.
A short description of experiment [7]: In vivo inhibitory activity against Matrix metalloprotease enzyme by dialysis implant assay, value is relative to activity of CGS-27023 (54+/-2) at 25 mg/kg. po. It counts as functional.
Experiment [8] is described as follows: In vivo inhibition of Matrix metalloprotease enzyme by Sponge-wrapped cartilage assay, value is relative to activity of CGS-27023 (25+/-4) at 25 mg/kg. po. bid. It counts as functional.
A short description of experiment [9]: In vivo inhibitory activity against Matrix metalloprotease enzyme by dialysis implant assay, value is relative to activity of CGS-27023 (65+/-4) at 25 mg/kg. po. The format is functional.
The target in experiment [10] is T2, Interstitial collagenase (Homo sapiens) (UniProt P03956).
T2 sequence (whole entry): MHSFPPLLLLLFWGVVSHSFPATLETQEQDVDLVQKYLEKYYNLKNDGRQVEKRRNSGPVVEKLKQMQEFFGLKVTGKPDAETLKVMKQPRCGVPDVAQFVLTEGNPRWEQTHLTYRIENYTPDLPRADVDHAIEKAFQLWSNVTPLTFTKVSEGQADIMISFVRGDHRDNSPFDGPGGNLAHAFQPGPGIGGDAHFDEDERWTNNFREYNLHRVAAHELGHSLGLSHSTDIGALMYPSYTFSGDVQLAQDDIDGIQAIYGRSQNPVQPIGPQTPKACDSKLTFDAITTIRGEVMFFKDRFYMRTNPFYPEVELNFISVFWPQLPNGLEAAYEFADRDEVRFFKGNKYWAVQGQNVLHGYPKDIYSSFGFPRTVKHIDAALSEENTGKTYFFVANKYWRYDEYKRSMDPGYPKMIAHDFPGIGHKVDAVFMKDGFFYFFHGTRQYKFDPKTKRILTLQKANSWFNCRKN
Put plainly: Inhibition of Matrix metalloprotease-1 at 10 uM. In outline: as §1

The target in experiment [11] is T3, Interstitial collagenase (Homo sapiens, UniProt P03956).
T3 sequence (P03956 whole entry): T2 sequence (whole entry)
Briefly: In vitro inhibitory activity against matrix metalloprotease-1.

Experiment [12] addresses T1, Disintegrin and metalloproteinase domain-containing protein 17. Briefly: In vitro inhibitory activity against tumor necrosis factor alpha converting enzyme (TACE).
Experiment [13] can be described thus: In vivo inhibitory activity against Matrix metalloprotease enzyme by dialysis implant assay, value is relative to activity of CGS-27023 (35+/-4) at 25 mg/kg. po. The format is functional.
A short description of experiment [14]: In vivo inhibitory activity against Matrix metalloprotease enzyme by dialysis implant assay, value is relative to activity of CGS-27023 (58+/-2) at 25 mg/kg. po. The format is functional.
Experiment [15] in a line: In vivo inhibitory activity against Matrix metalloprotease enzyme by dialysis implant assay, value is relative to activity of CGS-27023 (68+/-5) at 25 mg/kg. po. The format is functional.
Experiment [16] is described as follows: In vivo inhibition of Matrix metalloprotease enzyme by Sponge-wrapped cartilage assay, value is relative to activity of RS-130830 (39+/-2) at 10 mg/kg. po. bid. It counts as functional.
Experiment [17] can be described thus: In vivo inhibitory activity against Matrix metalloprotease enzyme by dialysis implant assay, value is relative to activity of CGS-27023 (73+/-3) at 25 mg/kg. po. It counts as functional.
Experiment [18] in a line: In vivo inhibitory activity against Matrix metalloprotease enzyme by dialysis implant assay, value is relative to activity of CGS-27023 (76+/-2) at 25 mg/kg. po. The format is functional.
Experiment [19] is described as follows: In vivo inhibitory activity against Matrix metalloprotease enzyme by dialysis implant assay, value is relative to activity of CGS-27023 (74+/-2) at 25 mg/kg. po. The format is functional.
Experiment [20] can be described thus: In vivo inhibition of Matrix metalloprotease enzyme by Sponge-wrapped cartilage assay, value is relative to activity of RS-130830 (43+/-3) at 25 mg/kg. po. bid. The format is functional.
A short description of experiment [21]: In vivo inhibition of Matrix metalloprotease enzyme by Sponge-wrapped cartilage assay, value is relative to activity of RS-130830 (40+/-2) at 10 mg/kg. po. bid. The format is functional.
The nature of experiment [22]: In vivo inhibitory activity against Matrix metalloprotease enzyme by dialysis implant assay, value is relative to activity of CGS-27023 (43+/-2) at 25 mg/kg. po. It counts as functional.
The nature of experiment [23]: In vivo inhibitory activity against Matrix metalloprotease enzyme by dialysis implant assay, value is relative to activity of CGS-27023 (69+/-2) at 25 mg/kg. po. The format is functional.
Experiment [24] in a line: In vivo inhibition of Matrix metalloprotease enzyme by Sponge-wrapped cartilage assay, value is relative to activity of CGS-27023 (27+/-2) at 25 mg/kg. po. bid. It counts as functional.
Experiment [25] in a line: In vivo inhibitory activity against Matrix metalloprotease enzyme by dialysis implant assay, value is relative to activity of CGS-27023 (35+/-3) at 25 mg/kg. po. It counts as functional.
A short description of experiment [26]: In vivo inhibition of Matrix metalloprotease enzyme by Sponge-wrapped cartilage assay, value is relative to activity of CGS-27023 (37+/-5) at 25 mg/kg. po. bid. It counts as functional.

pIC50: −log10 of the molar value.

T1 sequence (P78536 whole entry, the tested form may be a part): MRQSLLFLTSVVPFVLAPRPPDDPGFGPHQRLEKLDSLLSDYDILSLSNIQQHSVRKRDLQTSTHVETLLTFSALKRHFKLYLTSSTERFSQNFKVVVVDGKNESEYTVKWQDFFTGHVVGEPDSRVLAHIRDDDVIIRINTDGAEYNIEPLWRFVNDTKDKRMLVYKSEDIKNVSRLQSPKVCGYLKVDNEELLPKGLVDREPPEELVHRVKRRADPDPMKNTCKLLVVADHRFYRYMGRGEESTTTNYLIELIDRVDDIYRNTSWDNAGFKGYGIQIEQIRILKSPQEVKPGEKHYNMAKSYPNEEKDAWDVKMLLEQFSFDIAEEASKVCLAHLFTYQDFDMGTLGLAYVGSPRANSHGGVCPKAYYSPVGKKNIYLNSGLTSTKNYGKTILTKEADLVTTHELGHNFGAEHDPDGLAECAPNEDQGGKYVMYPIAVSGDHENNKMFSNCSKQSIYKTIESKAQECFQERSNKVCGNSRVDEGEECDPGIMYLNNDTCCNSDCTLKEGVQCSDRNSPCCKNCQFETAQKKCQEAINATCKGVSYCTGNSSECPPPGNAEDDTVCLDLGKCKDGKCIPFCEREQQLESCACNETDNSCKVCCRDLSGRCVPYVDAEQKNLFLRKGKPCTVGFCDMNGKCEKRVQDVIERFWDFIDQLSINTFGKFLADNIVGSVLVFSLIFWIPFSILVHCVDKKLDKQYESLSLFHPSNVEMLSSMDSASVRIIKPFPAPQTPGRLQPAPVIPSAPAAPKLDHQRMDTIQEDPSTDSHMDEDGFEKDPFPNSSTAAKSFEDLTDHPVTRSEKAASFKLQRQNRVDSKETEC
Chain of Matrix metalloproteinase-9 (P14780 whole entry): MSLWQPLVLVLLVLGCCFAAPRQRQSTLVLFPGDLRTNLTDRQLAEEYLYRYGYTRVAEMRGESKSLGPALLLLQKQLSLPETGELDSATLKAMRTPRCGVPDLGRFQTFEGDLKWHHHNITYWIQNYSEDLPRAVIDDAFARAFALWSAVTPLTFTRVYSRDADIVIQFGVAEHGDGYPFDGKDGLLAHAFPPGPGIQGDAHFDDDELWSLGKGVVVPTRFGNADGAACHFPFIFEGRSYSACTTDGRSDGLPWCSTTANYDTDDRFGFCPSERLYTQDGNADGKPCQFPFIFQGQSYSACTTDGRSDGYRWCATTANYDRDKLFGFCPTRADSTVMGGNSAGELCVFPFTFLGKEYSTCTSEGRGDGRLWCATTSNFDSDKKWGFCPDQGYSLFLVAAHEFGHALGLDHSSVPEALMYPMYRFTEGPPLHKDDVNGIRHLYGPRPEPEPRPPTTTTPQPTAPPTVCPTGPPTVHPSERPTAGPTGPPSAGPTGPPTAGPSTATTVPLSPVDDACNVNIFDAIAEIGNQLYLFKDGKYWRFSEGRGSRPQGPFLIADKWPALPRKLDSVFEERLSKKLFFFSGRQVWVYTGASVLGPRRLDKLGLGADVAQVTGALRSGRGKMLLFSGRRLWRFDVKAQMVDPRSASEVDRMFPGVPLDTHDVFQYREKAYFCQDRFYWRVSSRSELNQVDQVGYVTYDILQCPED

For the molecule `CCN1CCC(C(=O)NO)(S(=O)(=O)c2ccc(OC)cc2)CC1`, in experiment [1], 25 mg/kg produced 17% inhibition in vivo. For the same molecule, the inhibition in experiment [2] is 25%.
Regarding `CCCCOc1ccc(S(=O)(=O)C2(C(=O)NO)CCN(Cc3ccccc3)CC2)cc1`, the values for the pIC50 in [3] and in experiment [6] were 9.00 and 8.40, respectively. Further, the results for the inhibition in vivo at 25 mg/kg in [4] and in experiment [5] were 53% and 80%, respectively.
As for `CCCCOc1ccc(S(=O)(=O)C2(C(=O)NO)CCN(Cc3ccc(OC)cc3)CC2)cc1`, the inhibition in vivo at 25 mg/kg in experiment [7] was 69%; in [8], 17%. For the same molecule, the pIC50 was 9.00 in [3] and 8.52 in [6].
`CCCCOc1ccc(S(=O)(=O)C2(C(=O)NO)CCN(Cc3cccc(OCCN4CCOCC4)c3)CC2)cc1`: the inhibition in vivo at 25 mg/kg in experiment [9] stood at 27%.
In the case of `O=C(NO)C1(S(=O)(=O)c2ccc(OCc3ccccc3)cc2)CCN(Cc2ccccc2)CC1`, the inhibition in experiment [10] amounted to 48%. In addition, the pIC50 in experiment [11] was 7.40; in experiment [12], 6.38; in experiment [6] it was 8.52. In addition, at 25 mg/kg the inhibition in vivo in experiment [13] was 17%.
In experiment [14], `COc1ccc(S(=O)(=O)C2(C(=O)NO)CCN(C)CC2)cc1` came in with an inhibition in vivo at 25 mg/kg of 36%. This molecule registered an inhibition in experiment [2] of 20%.
In [15], `COc1ccc(S(=O)(=O)C2(C(=O)NO)CCN(C(C)C)CC2)cc1` yielded an inhibition in vivo at 25 mg/kg of 49%. This molecule returned an inhibition in experiment [2] of 18%.
`CCCCN1CCC(C(=O)NO)(S(=O)(=O)c2ccc(Oc3ccc(Cl)cc3)cc2)CC1` gave an inhibition in vivo at 10 mg/kg in experiment [16] of 69%. The pIC50 was 9.00 in experiment [3], 5.97 in experiment [11], 6.52 in experiment [12] and 9.00 in [6]. The inhibition in vivo at 25 mg/kg in experiment [17] amounted to 93%.
Turning to `COc1ccc(S(=O)(=O)C2(C(=O)NO)CCN(Cc3ccc(C)cc3)CC2)cc1`, the pIC50 in experiment [3] was 8.70; in [6], 7.77. In experiment [18], this molecule gave an inhibition in vivo at 25 mg/kg of 89%.
Take `CCCCOc1ccc(S(=O)(=O)C2(C(=O)NO)CCN(CCCC)CC2)cc1`: the inhibition in vivo at 25 mg/kg in [19] was determined as 86%; in [20] it was 46%. In experiment [3], this molecule gave a pIC50 of 8.70. The same molecule came in with an inhibition in experiment [10] of 50%.
For the molecule `CCCCOc1ccc(S(=O)(=O)C2(C(=O)NO)CCN(C)CC2)cc1`, 10 mg/kg produced 12% inhibition in vivo in experiment [21]. Moreover, the values for the pIC50 in [3] and in experiment [6] were 8.70 and 8.00, respectively. Besides, the inhibition in vivo at 25 mg/kg in [22] was determined as 64%.
Take `CCCCOc1ccc(S(=O)(=O)C2(C(=O)NO)CCN(CCCOc3ccccc3)CC2)cc1`: the inhibition in vivo at 25 mg/kg in [23] came to 67%; in experiment [24] it was 17%. The pIC50 in experiment [6] was 8.30.
On to `CCCCOc1ccc(S(=O)(=O)C2(C(=O)NO)CCN(Cc3ccc(F)cc3)CC2)cc1`, for which the pIC50 in [3] was 8.30. Testing at 25 mg/kg in experiment [25] gave an inhibition in vivo of 48%. In addition, the inhibition in experiment [2] stood at 39%.
Regarding `COc1ccc(CN2CCC(C(=O)NO)(S(=O)(=O)c3ccc(OC)cc3)CC2)cc1`, the pIC50 in experiment [3] is 8.70. Besides, the inhibition in vivo at 25 mg/kg turned out to be 45% in experiment [26] and 75% in experiment [23].

The values are drawn from ChEMBL document CHEMBL1145787, “Synthesis and structure-activity relationship of N-substituted 4-arylsulfonylpiperidine-4-hydroxamic acids as novel, orally active matrix metalloproteinase inhibitors for the treatment of osteoarthritis” (J Med Chem, 2003).
